Serum TG, Change and Liver weight data for twelve compounds are collected here from ChEMBL document CHEMBL1122164, “Hypolipidemic 4,5-dihydro-4-oxo-5,5-disubstituted-2-furancarboxylic acids” (1982).

Assay [1] concerns Rattus norvegicus. In words: Effect on serum Triglycerides was measured on control rats at a dose of 0.05 (mmol/kg)/day. The format is functional, organism-based.
Assay [2] has as its system Rattus norvegicus. Put plainly: Effect on serum Triglycerides was measured on treated rats at a dose of 0.05 (mmol/kg)/day. The format is functional, organism-based.
Assay [3] relates to Rattus norvegicus. In words: Effect on serum Triglycerides was measured on treated rats at a dose of 0.5 (mmol/kg)/day. The assay is classed as functional, organism-based.
Assay [4] concerns Rattus norvegicus. Put plainly: Effect on serum Triglycerides was measured on control rats at a dose of 0.5 (mmol/kg)/day. The format is functional, organism-based.
Assay [5] deals with Rattus norvegicus. Put plainly: Effect on serum Triglycerides levels was measured on control rats at a dose of 0.05 (mmol/kg)/day. The assay is classed as functional, organism-based.
Assay [6] deals with Rattus norvegicus. In words: Effect on serum Triglycerides levels was measured on treated rats at a dose of 0.5 (mmol/kg)/day. The format is functional, organism-based.
For assay [7], the system named is Rattus norvegicus. In words: Effect on serum Triglycerides levels was measured on treated rats at a dose of 0.05 (mmol/kg)/day. The format is functional, organism-based.
In assay [8] the test system is Rattus norvegicus. In words: Effect on serum Triglycerides levels was measured on control rats at a dose of 0.5 (mmol/kg)/day. The assay is classed as functional, organism-based.
Assay [9] relates to Rattus norvegicus. Put plainly: Effect on serum Triglycerides was determined in normal rats at a dose of 1 (mmol/kg)/day. The assay is classed as functional. The method, boiled down: (§1)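 Normal rats, 8-10 per group, dosed daily for 7 consecutive days by gastric intubation with compound suspended in 2% Tween 80. Decapitated 3 h after last dose; serum triglycerides measured by semiautomated method. Result expressed as % change from vehicle control group mean; significance by two-tailed Student's t test.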

Assay [10] deals with Rattus norvegicus. Put plainly: Effect on serum Triglycerides was determined in normal rats at a dose of 0.02 (mmol/kg)/day. The assay is classed as functional. The method, boiled down:
as §1

For assay [11], the system named is Rattus norvegicus. In words: Effect on serum Triglycerides was determined in normal rats at a dose of 0.1 (mmol/kg)/day. The assay is classed as functional. The essentials:
as §1

Assay [12] has as its system Rattus norvegicus. In words: Effect on serum Triglycerides was determined in normal rats at a dose of 0.2 (mmol/kg)/day. The assay is classed as functional. The method, boiled down:
as §1

Assay [13] relates to Rattus norvegicus. Put plainly: Effect on liver weight was measured on treated rats at a dose of 0.05 (mmol/kg)/day. The format is functional.
Assay [14] deals with Rattus norvegicus. Put plainly: Effect on liver weight was measured on control rats at a dose of 0.5 (mmol/kg)/day. The assay is classed as functional.
Assay [15] has as its system Rattus norvegicus. Put plainly: Effect on liver weight was measured on treated rats at a dose of 0.5 (mmol/kg)/day. The assay is classed as functional.
Assay [16] concerns Rattus norvegicus. In words: Effect on liver weight was measured on control rats at a dose of 0.05 (mmol/kg)/day. The assay is classed as functional.
The subject of assay [17] is Rattus norvegicus. Put plainly: Effect on serum Triglycerides was determined in normal rats at a dose of 0.01 (mmol/kg)/day. The format is functional. The method, boiled down: as §1
For assay [18], the system named is Rattus norvegicus. In words: Effect on serum Triglycerides was determined in normal rats at a dose of 0.03 (mmol/kg)/day. The assay is classed as functional. The method, boiled down: as §1
In assay [19] the test system is Rattus norvegicus. In words: Effect on serum Triglycerides was determined in normal rats at a dose of 0.005 (mmol/kg)/day. The format is functional. The method, boiled down:
as §1

Regarding `O=C(O)c1cccnc1`, the Serum TG in the assay on Rattus norvegicus [1] was found to be 104 mg/dL; in the assay on Rattus norvegicus [2], 97 mg/dL; in the assay with Rattus norvegicus [3] it was 47 mg/dL; in the assay with Rattus norvegicus [4] it was 88 mg/dL.

For `CC1(c2ccccc2)OC(C(=O)O)=CC1=O` (stereo in doubt; 5b), the Serum TG came to 104 mg/dL in the assay on Rattus norvegicus [5], 38 mg/dL in the assay with Rattus norvegicus [6], 58 mg/dL in the assay with Rattus norvegicus [7] and 98 mg/dL in the assay with Rattus norvegicus [8].

As to `CC1(C)OC(C(=O)O)=CC1=O`, the Change was -36% with Rattus norvegicus [9], -36% with Rattus norvegicus [10], -43% with Rattus norvegicus [11] and -36% in the assay on Rattus norvegicus [12].

Take `CCOC(=O)C(C)(C)Oc1ccc(Cl)cc1` [CLOFIBRATE]: the Serum TG in the assay with Rattus norvegicus [1] stood at 104 mg/dL; in the assay with Rattus norvegicus [2], 101 mg/dL; with Rattus norvegicus [3] it was 43 mg/dL; with Rattus norvegicus [4], 87 mg/dL. In addition, the Liver weight is 8.4 g in the assay with Rattus norvegicus [13], 9 g in the assay with Rattus norvegicus [14], 10.7 g with Rattus norvegicus [15] and 8.5 g in the assay on Rattus norvegicus [16]. Further, the Change in the assay with Rattus norvegicus [9] is -55%; in the assay with Rattus norvegicus [11] it was -9%; with Rattus norvegicus [12] it was -36%.

Take `O=C(O)C1=CC(=O)C2(CCCc3ccccc32)O1` (centres undefined): the Change with Rattus norvegicus [9] is listed as -43%.

For `CC(C)C1(c2ccccc2)OC(C(=O)O)=CC1=O` (centres undefined), the Change in the assay on Rattus norvegicus [9] was -53%; in the assay on Rattus norvegicus [10], -10%; with Rattus norvegicus [11], -2%; in the assay with Rattus norvegicus [12], -31%.

With `CC1(c2ccccc2)OC(C(=O)O)=CC1=O` (stereo in doubt; (+)-5b) [ACIFRAN], the values for the Change with Rattus norvegicus [17], in the assay with Rattus norvegicus [18] and in the assay on Rattus norvegicus [11] were -39%, -29% and -38%, respectively.

For `CC1(c2ccccc2)OC(C(=O)O)=CC1=O` (single isomer, unassigned; (-)) [ACIFRAN], the figures for the Change in the assay on Rattus norvegicus [17], in the assay with Rattus norvegicus [18] and with Rattus norvegicus [11] were -11%, -23% and -31%, respectively.

For the compound `CC1(c2ccccc2)OC(=O)C(=O)CC1=O` (centres undefined), the Change in the assay with Rattus norvegicus [10] is recorded as -13%; with Rattus norvegicus [11], -27%; with Rattus norvegicus [12] it was -31%.

As to `COC(=O)C1=CC(=O)C(C)(c2ccccc2)O1` (centres undefined), the Change in the assay with Rattus norvegicus [9] was -53%; in the assay with Rattus norvegicus [10], -34%; in the assay on Rattus norvegicus [11] it was -40%; in the assay with Rattus norvegicus [12], -40%.

On to `CC1(c2ccccc2)OC(C(=O)O)=CC1=O` (stereo in doubt; 5b) [ACIFRAN], for which the Liver weight in the assay on Rattus norvegicus [13] is on record as 8.7 g; with Rattus norvegicus [14] it was 10.2 g; with Rattus norvegicus [15], 10.2 g; in the assay with Rattus norvegicus [16] it was 8.5 g. Also, the Change is -37% in the assay with Rattus norvegicus [17]; -55% in the assay with Rattus norvegicus [9]; -43% in the assay on Rattus norvegicus [18]; -40% in the assay with Rattus norvegicus [10]; -44% in the assay on Rattus norvegicus [11]; -23% in the assay with Rattus norvegicus [19]. Besides, in the assay on Rattus norvegicus [12], the Change is -52%.

Take `CC1(c2ccc(Cl)cc2)OC(C(=O)O)=CC1=O` (centres undefined): the Change with Rattus norvegicus [10] is reported as -27%; in the assay on Rattus norvegicus [12] it was -42%.
